Vif imaging: inhibitors of HIV Vif. hit rate 0.35% among 340,000. HEK293T cells, Vif self-association by quenched fluorescence, imaging, 24 h. inhibition, % at 7.49 µM; in the data active = inhibition above about 50%, passing the limit was not always enough; inconclusive = no clear call, values can overlap the other calls; inactive = below about 31%
Cneo AK release: causes C. neoformans cell lysis; adenylate kinase release luminescence, 4 h; normalised: neutral wells 0, clomiphene wells 100; lysis activity, % at 15 µM; hit rate 0.2% among 360,000;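 active = mean lysis activity across replicates of at least 80%, whatever share of replicates individually reach that level; inactive = mean lysis activity below 80%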
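Assay system: C. neoformans cells. Amount: yeast cell density of 5 × 10^6 cells/mL. Technique: AK luminescence. Buffer or medium: YPD. Times: static 4 h at 37 °C with compound, 1 h detection. Dosing: single-point compound dose. Read-out: lysis from increased AK signal.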
Ecoli rRNA inh: inhibits bacterial ribosomal RNA function over humanized ribosomes; E. coli WT GFP vs humanized-ribosome RFP mutants, fluorescence, 24 h; hits give low values; DMSO median 0, no signal -100; GFP signal change (wild-type ribosome), % (concentration not given with the values); hit rate 1.6% among 350,000;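 active = significant combined selectivity score with lowered wild-type GFP, culture density cut under 30%, mutant RFP and density less affected; inactive = any of these conditions unmet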
PGC1a acetyl inh: lowers PGC1a acetylation signal in U2OS cells; AlphaScreen anti-acetyl-lysine; with virally co-expressed GCN5 acetyltransferase; inhibition, % at 15.6 µM; hit rate 0.17% among 350,000;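 active = every replicate shows inhibition of at least 40%; inconclusive = mean inhibition at least 40% but some replicate below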
PglD DTNB: inhibitors of Campylobacter jejuni PglD acetyltransferase; purified PglD enzyme, DTNB colorimetric CoA detection; inhibition, % at 12.5 µM; hit rate 0.098% among 360,000; in the data active = inhibition above about 16%, passing the limit was not always enough; inconclusive = no clear call, values can overlap the other calls
FGF22 binding: binders of recombinant human FGF22 by thermal shift. SYPRO orange fluorescence; percent of sucrose octasulfate shift, DMSO zero. Q9HCT0. hit rate 1.5% among 340,000. activity (Tm shift, normalised), % at 9.99 µM;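 active = mean Tm shift, scaled 0 neutral to 100 positive control, at about 1.3% or above, every replicate too, limit read from the data; inconclusive = no clear call, values can overlap the other calls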
Target sequence (Q9HCT0 whole entry, looked up): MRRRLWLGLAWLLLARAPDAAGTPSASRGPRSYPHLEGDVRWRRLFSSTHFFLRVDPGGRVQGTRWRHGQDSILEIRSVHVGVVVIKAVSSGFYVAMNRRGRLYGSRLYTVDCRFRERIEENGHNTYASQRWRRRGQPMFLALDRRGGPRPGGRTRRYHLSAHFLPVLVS
PglD confirm: blocks Campylobacter jejuni PglD acetyltransferase activity; shares compounds with PglD DTNB; Purified C. jejuni PglD, DTNB absorbance 412 nm; inhibition, % at 20 µM; 320 tested, under 10 active; AID 743156;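 active = mean inhibition across replicates of at least 20% with every single replicate also at 20% or more; inconclusive = mean inhibition at least 20% but some replicate falls below 20%; inactive = mean inhibition under 20% and not all replicates reach it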;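 note: initial rate of CoA release by acetyl transfer from AcCoA to the UDP-4-amino sugar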
Large screens that a line does not name were inactive (follow-up assays come after a bar, where shown). This is a sample that favours compounds with a hit; in the whole collection about 2.9% have one here.

CCCC(=O)N1CC2(C1)CN(C(=O)C1CCOCC1)[C@H](CO)c1[nH]c3cc(OC)ccc3c12	none (no result: Vif imaging, Cneo AK release, PglD DTNB)
COc1cc(NC(=O)COC(=O)CSc2cc(C)ccc2C)c(C)cc1[N+](=O)[O-]	PglD DTNB 22 | PglD confirm inactive
N#CC1=C(N)Oc2cc(N)ccc2C1c1cccc(F)c1 (stereo not given)	PglD DTNB 72 | PglD confirm inactive
CC(C)c1cccc(-c2csc(C(C)(O)c3ccc(F)c(F)c3)n2)c1 (stereo not given)	PglD DTNB 24 | PglD confirm inactive
Cn1c2ccccc2c2nnc(SCC(N)=O)nc21	PglD DTNB 47 | PglD confirm inactive
Cc1cccc(Nc2cc(=O)[nH]c(=O)[nH]2)c1	none (no result: Cneo AK release, PGC1a acetyl inh, PglD DTNB)
c1ccc(CCNc2nc3ccccc3n3nnnc23)cc1	PglD DTNB 25 (no result: Ecoli rRNA inh, FGF22 binding) | PglD confirm inactive
COc1ccc(CC(=O)NC(=S)NNC(=O)COc2c(C)cccc2C)cc1	PglD DTNB 23 (no result: Ecoli rRNA inh, FGF22 binding) | PglD confirm inactive
COc1ccc(N(CC(=O)Nc2cccc(C(C)=O)c2)S(=O)(=O)c2ccc(NC(C)=O)cc2)cc1	PglD DTNB 77 (no result: PGC1a acetyl inh) | PglD confirm inactive
COC(=O)c1ccc(C2C(Oc3ccc(OC)cc3)C(=O)N2CCc2ccc(OC)c(OC)c2)cc1 (stereo not given)	PglD DTNB 35 (no result: Ecoli rRNA inh, PGC1a acetyl inh, FGF22 binding) | PglD confirm inactive
Cc1cccc2[nH]c(CN(C)Cc3nc(CC4CC4)no3)nc12	PglD DTNB 36 | PglD confirm inactive
C[C@H](CO)N1C[C@H](C)[C@H](CN(C)Cc2ccc(Cl)c(Cl)c2)OCCCC[C@H](C)Oc2ccc(NS(=O)(=O)c3ccc(F)cc3)cc2C1=O	none (no result: Vif imaging)
CC1(C)Cc2ccccc2-c2nnc(SCc3ccccc3)n21	none
CCC(Oc1ccccc1F)C(=O)NCCCn1ccnc1 (stereo not given)	PglD DTNB 37 | PglD confirm inactive
COc1ccc(C(C(=O)NCC2CCCO2)N(C(=O)CNC(=O)c2ccco2)c2ccc(C)c(C)c2)cc1OC (stereo not given)	PglD DTNB 22 | PglD confirm inactive
S=C(NCCNC(=S)Nc1ccccc1Cl)Nc1ccccc1Cl	none (no result: Vif imaging, PGC1a acetyl inh)
CNc1c(N)c(=O)oc2ccccc12	none
O=C(CCN=C1NS(=O)(=O)c2ccccc21)OCC(=O)c1ccccc1	none (no result: Cneo AK release, PGC1a acetyl inh, PglD DTNB)
CNS(=O)(=O)c1cccc(C(=O)OCC(=O)c2c(N)n(C)c(=O)n(C)c2=O)c1	none (no result: Cneo AK release, PglD DTNB)
CCCCCn1c(=O)c(Cc2ccccc2)c(O)c2ccccc21	PglD DTNB 22 (no result: Ecoli rRNA inh, FGF22 binding) | PglD confirm inactive
O=c1oc2ccc(Cl)cc2nc1/C=C(\O)c1cccs1	none (no result: Cneo AK release, PglD DTNB)
CCC(NC(=O)NCc1cccnc1)(C(F)(F)F)C(F)(F)F	PglD DTNB 20 (no result: Ecoli rRNA inh, FGF22 binding) | PglD confirm inactive
CCC(=O)c1ccc(OCC(=O)OCC(=O)c2cc(C)n(CC3CCCO3)c2C)cc1 (stereo not given)	none (no result: PGC1a acetyl inh)
COC(=O)c1c(C(=O)OC)c(C)n(Cc2cccnc2)c1C	PglD DTNB 31 (no result: Ecoli rRNA inh, FGF22 binding) | PglD confirm inactive
C[C@@H]1CCCCO[C@@H](CN(C)S(=O)(=O)c2cn(C)cn2)[C@H](C)CN([C@@H](C)CO)C(=O)c2cc(NC(=O)c3ccncc3)ccc2O1	none (no result: Vif imaging)
O=C(C[C@@H]1C=C[C@H](NC(=O)C2CC2)[C@@H](CO)O1)NCc1ccncc1	none (no result: Vif imaging)
CCOc1ccc(-c2nnc(-c3cccs3)o2)cc1	PglD DTNB 27 (no result: Ecoli rRNA inh, FGF22 binding) | PglD confirm inactive
C[C@H]1CN([C@@H](C)CO)C(=O)c2cc(-c3ccc(F)cc3)cnc2O[C@H]1CN(C)CC1CCCCC1	none (no result: Vif imaging)
CCc1nc2c(C#N)c(-c3ccc(Cl)cc3)ccn2n1	none (no result: Ecoli rRNA inh, FGF22 binding)
OCCN1CCOCCN(CCO)CCOCC1	PglD DTNB 21 (no result: Ecoli rRNA inh, FGF22 binding) | PglD confirm inactive
COc1ccc(NC(=O)Nc2ccc3c(c2)[C@@H]2C[C@@H](CC(=O)N(C)C)O[C@@H](CO)[C@@H]2O3)cc1	none (no result: Vif imaging)
CC(=O)c1cccc(-c2cnc3c(NC=O)cc(-c4ccccc4F)cn23)c1	PglD DTNB 25 | PglD confirm inactive
